Experiments:
[1] = molecular target: T1, Adrenergic receptor alpha-2 (Rattus norvegicus, UniProt P22086+P19328+P22909); assay: (§1) Binding affinity towards Alpha-2 adrenergic receptor in rat cerebral cortex using [3H]rauwolscine as radioligand; type: tissue-based
T1 sequence (P22086 whole entry): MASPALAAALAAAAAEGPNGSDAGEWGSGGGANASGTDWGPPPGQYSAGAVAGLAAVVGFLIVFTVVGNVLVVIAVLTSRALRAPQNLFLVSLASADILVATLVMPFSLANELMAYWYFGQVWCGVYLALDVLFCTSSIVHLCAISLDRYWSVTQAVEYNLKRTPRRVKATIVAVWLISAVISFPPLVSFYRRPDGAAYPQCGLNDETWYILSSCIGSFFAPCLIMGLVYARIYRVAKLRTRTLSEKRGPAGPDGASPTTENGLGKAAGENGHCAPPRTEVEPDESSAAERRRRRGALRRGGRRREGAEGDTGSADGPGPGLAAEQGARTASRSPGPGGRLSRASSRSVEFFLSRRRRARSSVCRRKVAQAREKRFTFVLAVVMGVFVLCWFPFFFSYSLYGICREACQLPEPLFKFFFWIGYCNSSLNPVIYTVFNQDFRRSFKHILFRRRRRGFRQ
T1 sequence (P19328 whole entry): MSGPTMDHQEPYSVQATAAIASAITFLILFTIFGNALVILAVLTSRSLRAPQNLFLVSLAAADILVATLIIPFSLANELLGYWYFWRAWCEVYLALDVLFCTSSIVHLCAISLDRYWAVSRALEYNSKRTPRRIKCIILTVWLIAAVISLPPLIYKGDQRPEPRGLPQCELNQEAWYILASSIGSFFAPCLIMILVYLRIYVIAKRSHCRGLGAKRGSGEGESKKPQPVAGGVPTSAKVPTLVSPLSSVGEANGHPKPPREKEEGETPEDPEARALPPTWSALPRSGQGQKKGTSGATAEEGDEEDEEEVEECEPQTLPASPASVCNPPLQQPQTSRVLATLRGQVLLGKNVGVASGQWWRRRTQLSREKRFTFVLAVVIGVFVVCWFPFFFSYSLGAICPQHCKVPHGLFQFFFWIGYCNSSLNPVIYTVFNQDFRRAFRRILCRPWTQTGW
T1 sequence (P22909 whole entry): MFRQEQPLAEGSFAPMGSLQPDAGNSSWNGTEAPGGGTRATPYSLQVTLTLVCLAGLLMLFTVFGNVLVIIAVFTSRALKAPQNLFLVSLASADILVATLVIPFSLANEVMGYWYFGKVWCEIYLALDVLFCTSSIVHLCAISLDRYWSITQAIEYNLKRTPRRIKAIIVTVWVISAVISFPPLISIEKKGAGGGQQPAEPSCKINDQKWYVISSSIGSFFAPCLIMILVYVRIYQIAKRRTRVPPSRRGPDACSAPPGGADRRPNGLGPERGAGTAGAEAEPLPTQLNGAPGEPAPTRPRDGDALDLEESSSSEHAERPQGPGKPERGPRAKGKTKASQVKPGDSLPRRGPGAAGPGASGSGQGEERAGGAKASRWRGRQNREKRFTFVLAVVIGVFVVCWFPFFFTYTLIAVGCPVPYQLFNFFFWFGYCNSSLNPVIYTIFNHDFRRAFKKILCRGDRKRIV
Procedure, shortened: (§2)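 Rat brain membranes (native receptors): cerebral cortex for α1 with [3H]prazosin (79.2 Ci/mmol) and α2 with [3H]rauwolscine (80.5 Ci/mmol); hippocampus for 5-HT1A with [3H]8-OH-DPAT (162.9 Ci/mmol); striatum for D2 with [3H]spiperone (17.7 Ci/mmol). Radioligand competition by test drug; mean ± SE of at least three separate experiments in triplicate.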

[2] = molecular target: T2, 5-hydroxytryptamine receptor 1A (Rattus norvegicus, UniProt P19327); assay: Binding affinity towards 5-hydroxytryptamine 1A receptor in rat hypocampus membrane using [3H]8-OH-DPAT as radioligand; type: cell membranes; procedure, shortened: as §2
T2 sequence (P19327 whole entry): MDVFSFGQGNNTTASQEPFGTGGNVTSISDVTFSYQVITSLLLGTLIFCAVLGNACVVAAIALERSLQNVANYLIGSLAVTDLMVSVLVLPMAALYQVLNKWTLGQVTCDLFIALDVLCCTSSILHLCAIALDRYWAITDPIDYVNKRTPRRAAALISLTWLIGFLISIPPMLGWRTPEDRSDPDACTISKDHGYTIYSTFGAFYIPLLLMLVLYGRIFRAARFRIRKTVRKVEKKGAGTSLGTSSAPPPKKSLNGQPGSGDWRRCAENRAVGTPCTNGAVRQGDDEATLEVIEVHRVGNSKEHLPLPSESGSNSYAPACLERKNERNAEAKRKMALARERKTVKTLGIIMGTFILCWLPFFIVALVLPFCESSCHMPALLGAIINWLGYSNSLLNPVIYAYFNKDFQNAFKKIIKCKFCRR

[3] = molecular target: T3, Adrenergic receptor alpha-2 (Rattus norvegicus) (UniProt P22086+P19328+P22909); assay: as §1; type: tissue-based; procedure, shortened: as §2
[4] = molecular target: T4, Adrenergic receptor alpha-1 (Rattus norvegicus, UniProt P15823+P23944+P43140); assay: pA2 values was evaluated against Alpha-1 adrenergic receptor in the isolated Rat Vas Deferens; type: functional, tissue-based
T4 sequence (P15823 whole entry): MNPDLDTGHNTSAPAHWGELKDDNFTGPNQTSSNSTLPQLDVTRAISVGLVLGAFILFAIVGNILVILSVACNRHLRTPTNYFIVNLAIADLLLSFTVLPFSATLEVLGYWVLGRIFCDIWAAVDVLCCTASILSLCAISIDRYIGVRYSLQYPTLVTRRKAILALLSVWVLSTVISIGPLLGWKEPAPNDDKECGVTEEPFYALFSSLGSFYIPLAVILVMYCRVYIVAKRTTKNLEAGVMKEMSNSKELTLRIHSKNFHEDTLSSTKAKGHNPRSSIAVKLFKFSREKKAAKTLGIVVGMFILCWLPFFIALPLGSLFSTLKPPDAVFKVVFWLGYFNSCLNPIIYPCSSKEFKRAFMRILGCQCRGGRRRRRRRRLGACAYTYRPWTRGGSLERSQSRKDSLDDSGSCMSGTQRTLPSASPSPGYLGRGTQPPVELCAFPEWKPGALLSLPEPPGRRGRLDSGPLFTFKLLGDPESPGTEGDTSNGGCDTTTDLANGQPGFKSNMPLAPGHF
T4 sequence (P23944 whole entry): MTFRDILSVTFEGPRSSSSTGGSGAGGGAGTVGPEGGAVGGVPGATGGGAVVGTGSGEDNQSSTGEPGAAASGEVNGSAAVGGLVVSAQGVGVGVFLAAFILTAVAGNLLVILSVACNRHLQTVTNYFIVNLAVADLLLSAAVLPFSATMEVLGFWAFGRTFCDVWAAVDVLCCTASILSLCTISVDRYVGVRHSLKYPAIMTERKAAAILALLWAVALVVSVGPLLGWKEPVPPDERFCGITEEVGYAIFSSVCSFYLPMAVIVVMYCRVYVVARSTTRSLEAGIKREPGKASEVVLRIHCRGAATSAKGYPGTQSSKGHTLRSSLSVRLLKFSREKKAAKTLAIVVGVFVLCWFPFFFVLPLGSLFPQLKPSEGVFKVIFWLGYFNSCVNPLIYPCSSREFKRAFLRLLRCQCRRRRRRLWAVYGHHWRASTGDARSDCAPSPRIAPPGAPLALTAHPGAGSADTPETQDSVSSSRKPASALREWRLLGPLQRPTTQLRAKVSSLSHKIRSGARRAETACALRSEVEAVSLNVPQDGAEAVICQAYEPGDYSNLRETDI
T4 sequence (P43140 whole entry): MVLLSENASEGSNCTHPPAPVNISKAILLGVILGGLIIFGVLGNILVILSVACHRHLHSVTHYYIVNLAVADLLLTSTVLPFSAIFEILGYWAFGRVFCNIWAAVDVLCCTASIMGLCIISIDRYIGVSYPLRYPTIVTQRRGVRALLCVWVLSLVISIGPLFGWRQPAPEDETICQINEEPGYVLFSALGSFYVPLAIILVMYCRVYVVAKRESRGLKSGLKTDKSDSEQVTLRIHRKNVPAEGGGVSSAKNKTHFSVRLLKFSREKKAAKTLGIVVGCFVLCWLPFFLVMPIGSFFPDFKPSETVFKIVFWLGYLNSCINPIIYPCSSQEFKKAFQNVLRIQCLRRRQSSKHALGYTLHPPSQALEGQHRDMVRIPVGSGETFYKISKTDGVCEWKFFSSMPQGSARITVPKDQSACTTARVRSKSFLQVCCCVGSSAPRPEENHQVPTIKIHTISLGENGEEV
Procedure, shortened: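 Functional antagonism was measured in isolated tissue. Dose ratios were taken at agonist EC50 values at three antagonist concentrations, each concentration tested five times. pA2 was derived from Schild plots constrained to slope -1 and is reported as mean ± SE of n experiments.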

[5] = molecular target: T5, Alpha-1D adrenergic receptor (Rattus norvegicus, UniProt P23944); assay: Binding affinity towards Alpha-1D adrenergic receptor in rat brain using [3H]prazosin as radioligand; type: tissue-based
T5 sequence (P23944 whole entry): T4 sequence (P23944 whole entry)

[6] = molecular target: T6, Alpha-1A adrenergic receptor (Rattus norvegicus, UniProt P43140); assay: Binding affinity towards Alpha-1A adrenergic receptor in rat hippocampus (+ 10 uM) […] membrane using [3H]prazosin as radioligand; type: tissue-based
T6 sequence (P43140 whole entry): T4 sequence (P43140 whole entry)
Procedure, shortened: (§3)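 Native α1A site from rat hippocampus membranes pretreated with CEC, labelled with [3H]prazosin in competition binding. Mean ± SE of at least three separate experiments, each run in triplicate.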

[7] = molecular target: T7, Alpha-1A adrenergic receptor (Bos taurus, UniProt P18130); assay: Binding affinity towards Alpha-1A adrenergic receptor in bovine brain using [3H]-prazosin as radioligand
T7 sequence (P18130 whole entry): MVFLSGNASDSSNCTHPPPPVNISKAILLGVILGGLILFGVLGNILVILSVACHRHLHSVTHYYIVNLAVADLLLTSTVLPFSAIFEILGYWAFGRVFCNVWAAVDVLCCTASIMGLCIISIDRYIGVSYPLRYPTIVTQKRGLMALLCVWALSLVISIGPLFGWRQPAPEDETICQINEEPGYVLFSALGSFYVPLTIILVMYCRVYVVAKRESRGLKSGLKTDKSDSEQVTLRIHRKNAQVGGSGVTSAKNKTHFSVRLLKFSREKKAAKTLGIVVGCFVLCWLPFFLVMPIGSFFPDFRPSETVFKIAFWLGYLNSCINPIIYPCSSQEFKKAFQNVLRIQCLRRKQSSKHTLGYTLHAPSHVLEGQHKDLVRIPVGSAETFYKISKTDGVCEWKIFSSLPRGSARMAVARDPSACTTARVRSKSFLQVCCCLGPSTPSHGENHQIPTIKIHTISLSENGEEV
Procedure, shortened: (§4)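 Membranes (35-70 µg protein) from COS-7 cells transiently expressing bovine α1a, hamster α1b or rat α1d adrenoceptor. Incubated with 0.3-0.6 nM [3H]prazosin ± displacer in 50 mM Tris-HCl pH 7.4, 10 µM pargyline, 0.1% ascorbic acid, 30 min at 25 °C. Stopped with ice-cold buffer, then rapid filtration. Mean ± SE of ≥3 experiments in triplicate.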

[8] = molecular target: T8, Alpha-1B adrenergic receptor (Rattus norvegicus, UniProt P15823); assay: Binding affinity towards Alpha-1B adrenergic receptor in rat liver using [3H]prazosin as radioligand
T8 sequence (P15823 whole entry): T4 sequence (P15823 whole entry)

[9] = molecular target: T4, Adrenergic receptor alpha-1; assay: Binding affinity towards Alpha-1 adrenergic receptor in rat cerebral cortex using [3H]prazosin as radioligand; type: tissue-based; procedure, shortened: as §2
[10] = molecular target: T3, Adrenergic receptor alpha-2 (Rattus norvegicus); conditions: Vas deferens
[11] = molecular target: T9, D(2) dopamine receptor (Rattus norvegicus, UniProt P61169); assay: In vitro inhibitory activity against [3H]spiperone binding to Dopamine receptor D2
T9 sequence (P61169 whole entry): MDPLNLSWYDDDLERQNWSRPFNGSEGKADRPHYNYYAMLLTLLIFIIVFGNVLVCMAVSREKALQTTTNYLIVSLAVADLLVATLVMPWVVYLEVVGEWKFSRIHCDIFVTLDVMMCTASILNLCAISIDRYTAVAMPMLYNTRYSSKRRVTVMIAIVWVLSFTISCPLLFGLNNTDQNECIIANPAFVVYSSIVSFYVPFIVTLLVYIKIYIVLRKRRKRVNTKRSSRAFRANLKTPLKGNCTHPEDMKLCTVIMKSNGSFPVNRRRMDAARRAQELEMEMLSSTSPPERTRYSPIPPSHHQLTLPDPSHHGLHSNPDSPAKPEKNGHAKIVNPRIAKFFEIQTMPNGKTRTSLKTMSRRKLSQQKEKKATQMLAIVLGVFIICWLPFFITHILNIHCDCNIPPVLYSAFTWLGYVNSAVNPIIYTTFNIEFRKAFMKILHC

[12] = molecular target: T6, Alpha-1A adrenergic receptor; assay: Binding affinity towards Alpha-1A adrenergic receptor in rat hippocampal membranes using [3H]prazosin as radioligand; type: cell membranes, Hippocampus; procedure, shortened: as §3
[13] = molecular target: T7, Alpha-1A adrenergic receptor; assay: Binding affinity towards Alpha-1A adrenergic receptor in bovine brain using [3H]prazosin as radioligand; procedure, shortened: as §4
[14] = molecular target: T9, D(2) dopamine receptor; assay: Binding affinity towards Dopamine receptor D2 in rat striatum using [3H]spiperone as radioligand; type: tissue-based; procedure, shortened: as §2
[15] = molecular target: T3, Adrenergic receptor alpha-2 (Rattus norvegicus); conditions: Vas deferens; remark: listed apart in the source

Structure (SMILES)	Ki [1] [nM]	Ki [2] [nM]	Affinity [3] [µM]	pA2 [4]	Ki [5] [nM]	Ki [6] [nM]	Ki [7] [nM]	Ki [8] [nM]	Ki [9] [nM]	-Log KB [10]	Ki [11] [nM]	Ki [12] [nM]	Ki [13] [nM]	Ki [14] [nM]	-Log KB [15]
COC(=O)C1=C(C)NC(C)=C(C(=O)OCCCN2CCC(c3ccccc3)(c3ccccc3)CC2)[C@H]1c1cccc([N+](=O)[O-])c1 [NIGULDIPINE]	1611	–	–	–	–	–	–	–	–	–	–	–	–	–	–
COc1cccc(OC)c1OCCNCC1Oc2ccccc2OC1c1ccc(C)cc1 (racemic)	–	606	3.5	8.67	11.8	5.32	0.91	103	17.03	< 5	82.3	–	–	–	–
COc1cccc(OC)c1OCCNC[C@@H]1Oc2ccccc2O[C@H]1c1ccc(C)cc1	4293	889	–	8.92	6.57	–	–	62.6	9.97	< 5	–	1.76	0.35	86.5	–
COc1cccc(OC)c1OCCNC[C@H]1Oc2ccccc2O[C@@H]1c1ccc(C)cc1	2142	1260	–	7.59	191	–	–	774	121.2	< 5	–	40.3	8.34	827	–
COc1cccc(OC)c1OCCNCC1COc2ccccc2O1 (stereo not given)	14.72	7.26	–	9.13	6.26	–	–	–	8.72	–	–	1.29	0.62	123	6.29

Source: ChEMBL document CHEMBL1129681, “Synthesis, absolute configuration, and biological profile of the enantiomers of trans-[2-(2,6-dimethoxyphenoxy)ethyl] [(3-p-tolyl-2,3-dihydro-1,4-benzodioxin-2-yl)methyl]amine (mephendioxan), a potent competitive alpha 1A-adrenoreceptor antagonist” (J Med Chem, 1996)
